Pf Dd2 inh: blocks growth of Plasmodium falciparum Dd2 parasites; activity change, % at 10 µM; P. falciparum Dd2 growth, SYBR Green, 72 h; stronger effect = lower value; AID 1159554; hit rate 2.3% among 94,000; in the data active means activity change below about -80%; inconclusive means no clear call, values can overlap the other calls
IDH1 R132H inh: blocks human IDH1 R132H reductase activity; O75874; diaphorase/resazurin fluorescence, 60 min; inhibition, % at 10 µM; hit rate 0.18% among 70,000; AID 624101; in the data active means inhibition above about 34%; inconclusive means no clear call, values can overlap the other calls; inactive means below about 11%;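 further: 0% = DMSO and 100% = no enzyme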
Target sequence (O75874 whole entry R132H): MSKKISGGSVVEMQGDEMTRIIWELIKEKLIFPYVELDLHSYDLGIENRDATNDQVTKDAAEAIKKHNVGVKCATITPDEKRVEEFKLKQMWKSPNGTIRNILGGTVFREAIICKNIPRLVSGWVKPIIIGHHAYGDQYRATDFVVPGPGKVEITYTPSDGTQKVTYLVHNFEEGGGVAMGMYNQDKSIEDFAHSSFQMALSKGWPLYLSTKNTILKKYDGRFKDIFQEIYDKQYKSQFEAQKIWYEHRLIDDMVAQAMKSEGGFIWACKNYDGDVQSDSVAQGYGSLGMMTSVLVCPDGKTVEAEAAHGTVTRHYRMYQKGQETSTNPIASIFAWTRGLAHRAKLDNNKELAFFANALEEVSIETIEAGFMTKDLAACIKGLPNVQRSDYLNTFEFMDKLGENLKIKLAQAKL
GASC1 inh: KDM4C (human) demethylase inhibition; AID 720574; inhibition, % at 12.5 µM; hit rate 0.15% among 96,000; Q9H3R0; GST-KDM4C 2-372, H3K9me3 peptide, LANCE TR-FRET;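 active means mean replicate inhibition above about 25%, with at least 55% of replicates also reaching it, limit read from the data, passing the limit was not always enough; inconclusive means only one of those two conditions met; inactive means neither condition met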
Target sequence (Q9H3R0 2-372 limits assumed): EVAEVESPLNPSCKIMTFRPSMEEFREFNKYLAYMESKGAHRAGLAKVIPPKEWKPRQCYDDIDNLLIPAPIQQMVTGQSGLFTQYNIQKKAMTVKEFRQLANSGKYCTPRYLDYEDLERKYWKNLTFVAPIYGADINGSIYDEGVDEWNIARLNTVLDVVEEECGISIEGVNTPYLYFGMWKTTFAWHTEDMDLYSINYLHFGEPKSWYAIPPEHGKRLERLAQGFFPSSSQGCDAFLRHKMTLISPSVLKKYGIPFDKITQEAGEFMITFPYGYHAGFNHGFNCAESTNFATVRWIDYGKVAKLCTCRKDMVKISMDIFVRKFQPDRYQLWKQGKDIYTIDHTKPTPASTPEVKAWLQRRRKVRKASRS
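Compound: one test concentration per compound; Material: GST-GASC-1 enzyme fragment 2-372; Amount: GASC-1 enzyme at 10 nM final in reaction; Also added: H3K9me3 peptide substrate, Fe(II), 2-oxoglutarate; Technique: LANCE TR-FRET; Times: 30 min demethylation and 1 h detection at room temperature.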
T cruzi growth-1: T. cruzi proliferation inhibition. T. cruzi beta-gal in NIH3T3, GalScreen luminescence, 90 h. hit rate 5.9% among 77,000. inhibition, % at 8.34 µM;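 active means mean inhibition above about 93%, with at least 55% of replicates each passing it, limit read from the data, passing the limit was not always enough; inconclusive means only one of those two conditions holds; inactive means neither condition holds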
T cruzi growth-2: Trypanosoma cruzi proliferation inhibition. shares compounds with T cruzi growth-1. T. cruzi beta-gal in NIH3T3, GalScreen luminescence, 90 h. inhibition, % at 8.35 µM. hit rate 72% among 5,600;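 active means mean replicate inhibition above about 95% and at least 55% of replicates individually reaching it, limit read from the data; inconclusive means only one of the two criteria is met; inactive means neither criterion is met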
T cruzi growth-3: Trypanosoma cruzi proliferation inhibition; shares compounds with T cruzi growth-1; hit rate 21% among 5,600; AID 651740; inhibition, % at 2.09 µM; T. cruzi beta-gal in NIH3T3, GalScreen luminescence, 90 h;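 active means mean inhibition above about 95%, with at least 55% of replicates also reaching it, limit read from the data; inconclusive means meets just one of the two conditions; inactive means meets neither condition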;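 further: plate controls were neutral control median for no effect and positive control median for full effect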
3T3 cytotox: cytotoxicity in mouse NIH/3T3 fibroblasts; shares compounds with T cruzi growth-1; NIH/3T3 viability, CellTiter-Glo ATP luminescence, 90 h; cytotoxicity (signal decrease), % at 8.35 µM; hit rate 14% among 5,600; AID 651742;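 active means mean signal decrease across replicates above about 35% based on untreated-well scatter, with enough replicates individually passing, limit read from the data; inconclusive means no rule stated though some were filed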;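 further: 0% = median of neutral control wells and 100% = median of positive control wells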
NIH3T3 tox 2: cytotoxicity in mouse NIH/3T3 fibroblasts; AID 651744; NIH/3T3 viability, CellTiter-Glo ATP luminescence, 90 h; shares compounds with T cruzi growth-1; inhibition, % at 24.9 µM; hit rate 56% among 5,600;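 active means mean loss of cell viability signal at or above a set limit, and enough replicates individually reaching it; inconclusive means meets only the mean limit or only the replicate share; inactive means meets neither condition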;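 further: 0% = median of neutral control wells and 100% = median of positive control wells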
Starred values were filed as active, the others as inactive; ? = inconclusive; nt = no result given. An excerpt weighted towards active compounds, which were near 5.8% of everything screened.

SMILES	Pf Dd2 inh	IDH1 R132H inh	GASC1 inh	T cruzi growth-1	T cruzi growth-2	T cruzi growth-3	3T3 cytotox	NIH3T3 tox 2
CC=Cc1ccc2n(c1=O)C[C@@H]1[C@@H](CO)[C@H](C(=O)N3CCc4ccccc4C3)[C@H]2N1Cc1ccccc1 (mixture of isomers)	-6.5	nt	0.1	84.8	nt	nt	nt	nt
COc1ccc(NC(=O)Nc2ccc3c(c2)C(=O)N([C@H](C)CO)C[C@@H](C)[C@@H](CN(C)S(=O)(=O)c2cccs2)OCCCC[C@@H](C)O3)cc1	-44.2	-2.3	-2.6	nt	nt	nt	nt	nt
CC(C)CC#Cc1ccc2c(c1)O[C@H](CN(C)C(=O)C1CCCCC1)[C@@H](C)CN([C@@H](C)CO)S2(=O)=O	-39.3	nt	-1.1	112.2*	100.0*	116.3*	10.2	103.9*
O=C(Nc1cc(F)ccc1F)N1CCCCN2[C@@H](CO)[C@@H](c3ccc(-c4cncnc4)cc3)[C@@H]2C1	15.7	nt	0.7	108.2*	-6.0	-12.8	-30.9	-6.4
CCCC#Cc1ccc([C@@H]2[C@@H](CO)N(C(=O)C3CC3)[C@H]2C#N)cc1	-13.9	nt	2.3	101.3*	97.7*	69.9	-4.9	35.8*
Cc1cccc(-c2nnc(SCC(=O)Nc3cccc(C(F)(F)F)c3)n2-c2ccccc2)c1	nt	0.7	nt	nt	nt	nt	nt	nt
COc1ccc(-c2cnc3c(c2)C(=O)N([C@H](C)CO)C[C@H](C)[C@@H](CN(C)C(=O)CN(C)C)O3)cc1	-6.6	3.6	16.8	105.4*	35.6	3.3	23.3	1.7
N#C[C@@H]1[C@@H](c2ccc(-c3cccc(F)c3)cc2)[C@H](CO)N1S(=O)(=O)c1cccc(F)c1	-52.9	nt	0.6	99.0*	102.4*	82.3	40.9*	106.8*
COc1ccc(S(=O)(=O)N(CC(=O)Nc2ccc3c(c2)OCCO3)C2CCCCC2)cc1Cl	nt	0.2	nt	nt	nt	nt	nt	nt
C[C@@H]1CCCCO[C@H](CN(C)Cc2ccncc2)[C@H](C)CN([C@@H](C)CO)C(=O)c2cc(NC(=O)Nc3ccccc3)ccc2O1	-49.7	3.7	-0.3	21.7	nt	nt	nt	nt
C[C@@H]1CN([C@H](C)CO)C(=O)c2cc(C#Cc3cccc(F)c3)cnc2O[C@H]1CN(C)C(=O)C1CCCCC1	-70.8	0.0	-0.8	100.9*	109.9*	83.9	-2.3	103.3*
O=C(C[C@H]1CC[C@@H]2[C@H](COC[C@@H](O)CN2S(=O)(=O)c2cccc(F)c2)O1)Nc1ccc(-c2ccccc2)cc1	-32.5	nt	-1.9	96.3*	103.0*	60.2	49.8*	100.7*
C[C@@H]1CCCCO[C@H](CN(C)Cc2ccc3c(c2)OCO3)[C@@H](C)CN([C@H](C)CO)C(=O)c2cc(NC(=O)Nc3ccc4c(c3)OCO4)ccc2O1	10.1	0.5	1.5	?	110.0*	-15.8	-14.3	2.7
CC(C)NC(=O)N(C)C[C@@H]1Oc2ccc(NC(=O)c3ccncc3)cc2CC(=O)N([C@H](C)CO)C[C@@H]1C	5.6	nt	-3.3	nt	nt	nt	nt	nt
O=C(NCc1ccc(Cl)cc1)C1=C[C@H](c2coc3ccccc3c2=O)C[C@H](OCCCCO)O1	nt	0.4	nt	nt	nt	nt	nt	nt
CN1C(=O)c2cc(NC(=O)c3cccc(F)c3)ccc2OC[C@H]2O[C@H](CC(=O)NCC3CCCCC3)CC[C@@H]21	nt	nt	0.2	79.3	nt	nt	nt	nt
COc1ccc(NC(=O)Nc2ccc3c(c2)C(=O)N([C@H](C)CO)C[C@@H](C)[C@H](CN(C)S(=O)(=O)c2cccs2)OCCCC[C@@H](C)O3)cc1	-77.7	nt	-2.2	108.3*	108.4*	22.2	1.0	-1.8
COc1ccc(NC(=O)Nc2ccc3c(c2)C(=O)N([C@@H](C)CO)C[C@H](C)[C@H](CN(C)C(=O)NC2CCCCC2)OCCCC[C@H](C)O3)cc1	-60.8	nt	-2.4	?	109.6*	3.4	1.7	-29.2
COc1ccccc1C#Cc1ccc([C@@H]2[C@@H](C#N)N(C(=O)C3CCC3)[C@H]2CO)cc1	-73.2	nt	-3.1	97.3*	104.0*	110.7*	-24.2	5.8
O=C(C[C@@H]1CC[C@H]2[C@@H](COC[C@H](O)CN2C(=O)Nc2ccc(Cl)cc2)O1)NCCc1ccncc1	8.1	nt	2.0	128.5*	87.5	60.6	9.0	11.3
CC(C)NC(=O)N(C)C[C@H]1Oc2ccc(NS(=O)(=O)c3ccc(F)cc3)cc2C(=O)N([C@H](C)CO)C[C@@H]1C	24.8	nt	0.6	-12.4	nt	nt	nt	nt
CC(C)CC#Cc1ccc2c(c1)O[C@@H](CN(C)Cc1ccncc1)[C@@H](C)CN([C@H](C)CO)S2(=O)=O	-55.5	-0.1	-1.0	129.8*	100.2*	90.9	0.6	104.5*
O=C(C1CC1)N1CC(=O)N2[C@@H](CO)[C@H](c3ccc(C#CCc4ccccc4)cc3)[C@@H]2C1	-53.4	nt	0.5	nt	nt	nt	nt	nt
O=C(Nc1ccc(F)cc1)N1CCCCN2[C@@H](CO)[C@H](c3ccc(-c4cccc(F)c4)cc3)[C@@H]2C1	-30.0	nt	0.6	106.2*	95.3*	79.6	119.5*	103.3*
O=S(=O)(Cc1ccccc1)N1CCCCN2[C@H](CO)[C@@H](c3ccc(-c4cncnc4)cc3)[C@@H]2C1	-8.9	nt	-1.0	64.9	nt	nt	nt	nt
SMILES	Pf Dd2 inh	IDH1 R132H inh	GASC1 inh	T cruzi growth-1	T cruzi growth-2	T cruzi growth-3	3T3 cytotox	NIH3T3 tox 2
C[C@H]1CN([C@@H](C)CO)C(=O)CCCn2cc(nn2)CO[C@@H]1CN(C)C(=O)C1CCCCC1	11.2	2.5	-2.2	-7.0	nt	nt	nt	nt
CN1C(=O)c2cc(NC(=O)c3ccc(Cl)cc3)ccc2OC[C@@H]2O[C@H](CC(=O)NCc3cccc(F)c3)CC[C@@H]21	-22.6	nt	-3.0	101.1*	92.2	65.9	42.7*	34.4*
O=S(=O)(Cc1ccccc1)N1CCCCN2[C@H](CO)[C@H](c3ccc(C#Cc4ccccc4)cc3)[C@@H]2C1	-75.6	nt	-2.8	106.2*	103.5*	107.9*	18.2	65.9*
C[C@@H](NC(=O)C[C@@H]1C=C[C@H](NC(=O)C2CCOCC2)[C@H](CO)O1)c1ccccc1	-4.1	0.1	1.3	17.9	nt	nt	nt	nt
COc1cccc(-c2ccc([C@@H]3[C@H](CO)N4CCCCN(C(=O)c5ccc6c(c5)OCO6)C[C@@H]34)cc2)c1	-36.0	nt	-0.8	98.0*	106.7*	44.2	24.7	102.9*
C[C@@H]1CCCCO[C@H](CN(C)C(=O)Nc2ccccc2)[C@@H](C)CN([C@H](C)CO)C(=O)c2cc(NC(=O)Nc3ccc(C(F)(F)F)cc3)ccc2O1	-24.4	nt	-1.1	nt	nt	nt	nt	nt

Screening data from PubChem BioAssay.
